Source: ChEMBL document CHEMBL5696442, “Discovery of type II inhibitors of TGFβ-activated kinase 1 (TAK1) and mitogen-activated protein kinase kinase kinase kinase 2 (MAP4K2)” (J Med Chem, 2015)

Tests used:
[1] = biological target: Calcium/calmodulin-dependent protein kinase type 1 (Homo sapiens) (UniProt Q14012); assay: Inhibition of CAMK1 alpha Lys1 labeling site in human Huh-7 cell lysate at 1 uM by KiNativ Profiling analysis relative to control; format: subcellular
[2] = biological target: Tyrosine-protein kinase ABL2 (Homo sapiens, UniProt P42684); assay: Inhibition of ARG Lys1 labeling site in human Huh-7 cell lysate at 1 uM by KiNativ Profiling analysis relative to control; format: subcellular
[3] = biological target: Serine/threonine-protein kinase WNK2 (Homo sapiens) (UniProt Q9Y3S1); assay: Inhibition of Wnk2 ATP Loop labeling site in human A-375 cells at 0.5 uM by KiNativ Profiling analysis relative to control; format: cell-based
[4] = biological target: T1, Serine/threonine-protein kinase TBK1 (Homo sapiens) (UniProt Q9UHD2); assay: Inhibition of TBK1 Lys1 labeling site in human A-375 cells at 0.05 uM by KiNativ Profiling analysis relative to control; format: cell-based
T1 sequence (whole entry): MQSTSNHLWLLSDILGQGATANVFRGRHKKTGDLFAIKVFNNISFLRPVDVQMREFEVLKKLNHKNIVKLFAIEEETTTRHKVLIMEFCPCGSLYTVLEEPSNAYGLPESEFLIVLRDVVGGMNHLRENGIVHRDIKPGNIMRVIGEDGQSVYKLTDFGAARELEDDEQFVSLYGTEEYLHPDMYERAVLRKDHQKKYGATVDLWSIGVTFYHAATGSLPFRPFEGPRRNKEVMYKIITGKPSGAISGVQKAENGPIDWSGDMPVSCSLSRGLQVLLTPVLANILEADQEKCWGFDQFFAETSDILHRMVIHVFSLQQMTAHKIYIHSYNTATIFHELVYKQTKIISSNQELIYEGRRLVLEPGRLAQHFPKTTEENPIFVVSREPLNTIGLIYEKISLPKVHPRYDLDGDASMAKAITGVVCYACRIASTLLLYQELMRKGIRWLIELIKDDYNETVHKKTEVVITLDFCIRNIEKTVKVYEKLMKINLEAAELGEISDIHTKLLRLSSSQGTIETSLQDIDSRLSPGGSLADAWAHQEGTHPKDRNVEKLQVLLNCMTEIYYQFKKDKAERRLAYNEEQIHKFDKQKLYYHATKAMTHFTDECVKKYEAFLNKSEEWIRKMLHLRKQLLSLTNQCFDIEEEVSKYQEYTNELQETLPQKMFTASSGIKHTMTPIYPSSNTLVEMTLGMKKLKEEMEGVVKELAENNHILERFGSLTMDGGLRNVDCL

[5] = biological target: T2, Phosphatidylinositol 5-phosphate 4-kinase type-2 gamma (Homo sapiens) (UniProt Q8TBX8); assay: Inhibition of PIP4K2C ATP labeling site harbouring VKELPTLK in human A-375 cells at 0.5 uM by KiNativ Profiling analysis relative to control; format: cell-based
T2 sequence (whole entry): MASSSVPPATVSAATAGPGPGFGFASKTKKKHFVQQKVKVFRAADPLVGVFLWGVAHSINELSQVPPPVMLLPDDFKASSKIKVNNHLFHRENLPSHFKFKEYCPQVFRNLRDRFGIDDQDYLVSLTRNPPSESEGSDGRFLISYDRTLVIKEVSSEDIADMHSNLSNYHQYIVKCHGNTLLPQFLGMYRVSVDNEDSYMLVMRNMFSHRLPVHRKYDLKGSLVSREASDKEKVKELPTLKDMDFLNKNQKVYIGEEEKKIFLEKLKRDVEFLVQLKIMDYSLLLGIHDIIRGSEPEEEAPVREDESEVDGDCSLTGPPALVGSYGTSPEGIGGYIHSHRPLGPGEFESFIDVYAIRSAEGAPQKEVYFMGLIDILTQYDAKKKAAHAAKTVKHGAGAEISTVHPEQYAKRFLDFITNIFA
Procedure, shortened: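 Live A375 melanoma cells were treated with compound at 5 or 0.5 μM, then lysed. Lysates were labeled with a lysine-reactive ATP or ADP-biotin probe. Read-out was the compound's protection of kinase labeling sites from probe labeling (KiNativ).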

[6] = biological target: Serine/threonine-protein kinase 26 (Homo sapiens) (UniProt Q9P289); assay: Inhibition of MST4 ACT labeling site in human A-375 cells at 0.05 uM by KiNativ Profiling analysis relative to control; format: cell-based
[7] = biological target: Phosphatidylinositol 4-kinase beta (Homo sapiens) (UniProt Q9UBF8); assay: Inhibition of PI4KB ATP labeling site harbouring VPHTQAVVLNSKDK in human A-375 cells at 0.5 uM by KiNativ Profiling analysis relative to control; format: cell-based
[8] = biological target: Serine/threonine-protein kinase WNK1 (Homo sapiens) (UniProt Q9H4A3); assay: Inhibition of Wnk1 Lys2 labeling site in human A-375 cells at 0.5 uM by KiNativ Profiling analysis relative to control; format: cell-based
[9] = biological target: Mitogen-activated protein kinase 9 (Homo sapiens, UniProt P45984); assay: Inhibition of JNK2 (unknown origin) Lys2 labeling site by KiNativ Profiling analysis
[10] = biological target: Casein kinase II subunit alpha (Homo sapiens) (UniProt P68400); assay: Inhibition of CK2a1 Protein Kinase Domain in human A-375 cells at 5 uM by KiNativ Profiling analysis relative to control; format: cell-based
Procedure, shortened: (§1)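 Intact A375 melanoma cells were treated with compound at 5 or 0.5 μM, then lysed. Lysate kinases were labeled with a lysine-reactive ATP or ADP-biotin probe (KiNativ). Inhibition is read as protection of each kinase labeling site from probe labeling.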

[11] = biological target: Serine/threonine-protein kinase WNK1 (Homo sapiens) (UniProt Q9H4A3); assay: Inhibition of Wnk1 ATP Loop labeling site in human A-375 cells at 0.5 uM by KiNativ Profiling analysis relative to control; format: cell-based
[12] = biological target: Cyclin-dependent kinase 6 (Homo sapiens) (UniProt Q00534); assay: Inhibition of CDK6 Lys2 labeling site in human A-375 cells at 5 uM by KiNativ Profiling analysis relative to control; format: cell-based; procedure, shortened: as §1
[13] = biological target: Dual specificity mitogen-activated protein kinase kinase 2 (Homo sapiens) (UniProt P36507); assay: Inhibition of MAP2K2 Lys2 labeling site in human A-375 cells at 0.5 uM by KiNativ Profiling analysis relative to control; format: cell-based
[14] = biological target: Serine/threonine-protein kinase 38 (Homo sapiens) (UniProt Q15208); assay: Inhibition of NDR1 Lys1 labeling site in human A-375 cells at 5 uM by KiNativ Profiling analysis relative to control; format: cell-based
[15] = Inhibition of p70S6K ATP Loop labeling site harbouring DLKPENIMLNHQGHVK in human A-375 cells at 0.05 uM by KiNativ Profiling analysis relative to control; conditions: condition cancer
[16] = biological target: Aurora kinase B (Homo sapiens) (UniProt Q96GD4); assay: Inhibition of AurB ATP Loop labeling site in human A-375 cells at 5 uM by KiNativ Profiling analysis relative to control; format: cell-based
Procedure, shortened: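 Live A375 melanoma cells were treated with compound at 5 or 0.5 μM, then lysed. The lysates were labeled with a lysine-reactive ATP or ADP-biotin probe. Kinase protection from probe labeling was measured by KiNativ.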

[17] = biological target: Ephrin type-B receptor 4 (Homo sapiens, UniProt P54760); assay: Inhibition of EphB4 (unknown origin) ACT labeling site by KiNativ Profiling analysis
[18] = biological target: Diacylglycerol kinase alpha (Homo sapiens) (UniProt P23743); assay: Inhibition of DGKA ATP labeling site harbouring in human A-375 cells at 0.05 uM by KiNativ Profiling analysis relative to control; format: cell-based

Chain of Serine/threonine-protein kinase WNK1 (Homo sapiens) (Q9H4A3 whole entry, looked up): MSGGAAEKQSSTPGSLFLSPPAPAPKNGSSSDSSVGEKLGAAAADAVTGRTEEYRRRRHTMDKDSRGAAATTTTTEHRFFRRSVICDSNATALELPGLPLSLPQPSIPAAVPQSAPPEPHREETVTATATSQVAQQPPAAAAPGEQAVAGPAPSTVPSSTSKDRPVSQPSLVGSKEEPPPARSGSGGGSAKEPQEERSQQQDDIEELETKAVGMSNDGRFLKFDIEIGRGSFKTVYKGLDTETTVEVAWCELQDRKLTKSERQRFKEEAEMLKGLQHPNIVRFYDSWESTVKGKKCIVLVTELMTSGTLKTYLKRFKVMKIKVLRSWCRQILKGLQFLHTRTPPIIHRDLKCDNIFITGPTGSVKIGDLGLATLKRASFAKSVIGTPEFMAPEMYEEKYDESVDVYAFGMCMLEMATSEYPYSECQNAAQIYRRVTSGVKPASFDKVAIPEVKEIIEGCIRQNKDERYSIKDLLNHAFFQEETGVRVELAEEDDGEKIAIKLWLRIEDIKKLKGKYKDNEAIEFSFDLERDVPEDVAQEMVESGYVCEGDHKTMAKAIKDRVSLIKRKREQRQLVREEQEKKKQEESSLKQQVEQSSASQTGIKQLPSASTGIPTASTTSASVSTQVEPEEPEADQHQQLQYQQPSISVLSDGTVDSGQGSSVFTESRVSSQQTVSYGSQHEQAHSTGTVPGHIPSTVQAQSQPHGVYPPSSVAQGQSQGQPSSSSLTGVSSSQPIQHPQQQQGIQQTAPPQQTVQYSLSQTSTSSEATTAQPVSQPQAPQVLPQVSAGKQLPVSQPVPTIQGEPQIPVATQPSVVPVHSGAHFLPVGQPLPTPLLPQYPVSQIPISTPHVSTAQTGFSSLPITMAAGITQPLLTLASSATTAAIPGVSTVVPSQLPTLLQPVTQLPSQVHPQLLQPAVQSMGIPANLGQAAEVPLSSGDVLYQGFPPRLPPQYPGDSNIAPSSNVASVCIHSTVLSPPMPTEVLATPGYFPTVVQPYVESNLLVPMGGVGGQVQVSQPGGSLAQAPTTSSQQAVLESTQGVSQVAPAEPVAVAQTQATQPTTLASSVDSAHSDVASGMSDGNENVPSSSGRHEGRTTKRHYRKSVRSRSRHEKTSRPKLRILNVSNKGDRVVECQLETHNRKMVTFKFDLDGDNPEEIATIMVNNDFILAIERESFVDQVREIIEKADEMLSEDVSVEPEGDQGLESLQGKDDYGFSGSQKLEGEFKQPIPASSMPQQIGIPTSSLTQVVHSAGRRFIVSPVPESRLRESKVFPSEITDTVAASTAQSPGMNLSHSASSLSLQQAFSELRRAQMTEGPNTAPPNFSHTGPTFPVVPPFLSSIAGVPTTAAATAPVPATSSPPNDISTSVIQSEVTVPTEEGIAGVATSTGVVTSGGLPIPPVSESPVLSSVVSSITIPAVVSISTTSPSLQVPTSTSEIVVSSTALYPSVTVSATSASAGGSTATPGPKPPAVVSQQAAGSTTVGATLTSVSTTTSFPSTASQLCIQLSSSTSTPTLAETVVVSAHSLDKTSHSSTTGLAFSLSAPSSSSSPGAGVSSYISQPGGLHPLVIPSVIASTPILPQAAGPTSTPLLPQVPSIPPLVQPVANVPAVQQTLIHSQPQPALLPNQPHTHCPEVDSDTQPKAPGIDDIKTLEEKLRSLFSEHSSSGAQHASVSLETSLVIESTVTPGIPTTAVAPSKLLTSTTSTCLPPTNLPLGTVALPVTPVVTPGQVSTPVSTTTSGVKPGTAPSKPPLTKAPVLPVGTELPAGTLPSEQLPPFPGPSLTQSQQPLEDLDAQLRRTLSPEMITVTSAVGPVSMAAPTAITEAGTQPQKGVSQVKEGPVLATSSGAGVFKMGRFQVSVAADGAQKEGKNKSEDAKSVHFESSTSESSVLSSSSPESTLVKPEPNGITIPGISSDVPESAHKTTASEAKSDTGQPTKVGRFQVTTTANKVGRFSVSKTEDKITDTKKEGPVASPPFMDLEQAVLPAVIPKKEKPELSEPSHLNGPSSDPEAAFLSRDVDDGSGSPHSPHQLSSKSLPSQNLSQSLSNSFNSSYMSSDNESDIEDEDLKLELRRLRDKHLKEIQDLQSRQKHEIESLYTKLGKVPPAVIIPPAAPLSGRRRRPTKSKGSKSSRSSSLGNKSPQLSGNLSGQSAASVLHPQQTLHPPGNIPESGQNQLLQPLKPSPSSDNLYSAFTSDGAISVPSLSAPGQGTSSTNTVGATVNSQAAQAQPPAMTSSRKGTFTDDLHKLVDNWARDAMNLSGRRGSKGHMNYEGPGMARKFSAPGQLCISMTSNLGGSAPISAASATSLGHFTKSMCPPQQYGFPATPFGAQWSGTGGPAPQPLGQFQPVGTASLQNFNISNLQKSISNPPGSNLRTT
Chain of Cyclin-dependent kinase 6 (Homo sapiens) (Q00534 whole entry): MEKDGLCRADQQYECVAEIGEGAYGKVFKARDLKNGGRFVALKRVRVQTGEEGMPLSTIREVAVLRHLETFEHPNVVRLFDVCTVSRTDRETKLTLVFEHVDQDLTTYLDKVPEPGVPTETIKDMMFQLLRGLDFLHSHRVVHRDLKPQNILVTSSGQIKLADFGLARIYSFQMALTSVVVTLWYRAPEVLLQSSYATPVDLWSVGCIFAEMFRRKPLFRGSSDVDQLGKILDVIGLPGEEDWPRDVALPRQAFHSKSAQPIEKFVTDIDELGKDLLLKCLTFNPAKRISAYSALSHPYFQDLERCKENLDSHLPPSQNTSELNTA
Chain of Tyrosine-protein kinase ABL2 (P42684 whole entry): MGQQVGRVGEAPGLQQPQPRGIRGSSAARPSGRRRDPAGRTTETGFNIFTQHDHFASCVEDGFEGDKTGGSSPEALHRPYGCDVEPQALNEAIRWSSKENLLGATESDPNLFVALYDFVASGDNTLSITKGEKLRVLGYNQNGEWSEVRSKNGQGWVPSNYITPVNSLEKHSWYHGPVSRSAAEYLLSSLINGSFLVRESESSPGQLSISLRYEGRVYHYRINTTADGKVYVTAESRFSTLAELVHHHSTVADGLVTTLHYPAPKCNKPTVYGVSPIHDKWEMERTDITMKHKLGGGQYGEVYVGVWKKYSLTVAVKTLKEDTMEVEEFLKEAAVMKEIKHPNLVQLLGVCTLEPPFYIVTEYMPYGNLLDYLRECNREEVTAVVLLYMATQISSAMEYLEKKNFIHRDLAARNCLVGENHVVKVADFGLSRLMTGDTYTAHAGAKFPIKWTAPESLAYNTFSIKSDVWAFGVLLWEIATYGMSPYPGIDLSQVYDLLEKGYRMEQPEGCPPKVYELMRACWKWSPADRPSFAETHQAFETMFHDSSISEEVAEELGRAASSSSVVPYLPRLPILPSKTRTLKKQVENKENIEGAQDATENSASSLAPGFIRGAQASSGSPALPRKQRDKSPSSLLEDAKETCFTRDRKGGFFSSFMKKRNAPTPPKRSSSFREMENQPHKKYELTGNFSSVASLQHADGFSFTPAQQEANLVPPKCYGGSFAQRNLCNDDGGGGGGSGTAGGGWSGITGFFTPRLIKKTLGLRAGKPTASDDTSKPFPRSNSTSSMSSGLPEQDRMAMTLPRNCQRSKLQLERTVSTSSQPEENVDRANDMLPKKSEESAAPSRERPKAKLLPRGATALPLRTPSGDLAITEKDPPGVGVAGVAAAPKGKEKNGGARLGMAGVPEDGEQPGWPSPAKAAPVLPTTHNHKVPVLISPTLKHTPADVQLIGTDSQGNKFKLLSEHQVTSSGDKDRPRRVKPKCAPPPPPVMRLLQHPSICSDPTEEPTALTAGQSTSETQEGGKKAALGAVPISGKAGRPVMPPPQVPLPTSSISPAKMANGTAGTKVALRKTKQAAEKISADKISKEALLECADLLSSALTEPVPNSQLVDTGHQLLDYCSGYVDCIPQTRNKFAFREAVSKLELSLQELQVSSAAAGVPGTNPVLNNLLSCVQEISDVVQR
Chain of Aurora kinase B (Homo sapiens) (Q96GD4 whole entry): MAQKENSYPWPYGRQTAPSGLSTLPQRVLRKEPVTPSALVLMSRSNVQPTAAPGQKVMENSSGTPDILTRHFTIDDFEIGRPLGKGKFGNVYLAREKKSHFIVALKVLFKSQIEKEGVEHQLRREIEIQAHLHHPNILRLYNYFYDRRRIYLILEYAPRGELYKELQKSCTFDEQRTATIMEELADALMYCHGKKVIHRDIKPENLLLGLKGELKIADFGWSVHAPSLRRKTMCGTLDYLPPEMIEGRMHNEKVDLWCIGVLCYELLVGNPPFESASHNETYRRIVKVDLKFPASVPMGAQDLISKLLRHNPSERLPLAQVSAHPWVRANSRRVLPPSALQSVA
Chain of Calcium/calmodulin-dependent protein kinase type 1 (Homo sapiens) (Q14012 whole entry, looked up): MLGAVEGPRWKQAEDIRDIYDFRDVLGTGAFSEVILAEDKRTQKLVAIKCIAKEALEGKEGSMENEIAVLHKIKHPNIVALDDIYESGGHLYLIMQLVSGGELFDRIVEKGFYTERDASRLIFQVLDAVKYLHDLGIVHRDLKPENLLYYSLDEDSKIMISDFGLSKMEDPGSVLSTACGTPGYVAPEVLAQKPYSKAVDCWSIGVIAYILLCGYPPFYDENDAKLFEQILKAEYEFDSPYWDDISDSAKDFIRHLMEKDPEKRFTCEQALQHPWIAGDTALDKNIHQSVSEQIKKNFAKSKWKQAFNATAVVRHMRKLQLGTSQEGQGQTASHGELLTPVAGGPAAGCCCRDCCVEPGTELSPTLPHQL
Chain of Serine/threonine-protein kinase 26 (Homo sapiens) (Q9P289 2-416 limits assumed): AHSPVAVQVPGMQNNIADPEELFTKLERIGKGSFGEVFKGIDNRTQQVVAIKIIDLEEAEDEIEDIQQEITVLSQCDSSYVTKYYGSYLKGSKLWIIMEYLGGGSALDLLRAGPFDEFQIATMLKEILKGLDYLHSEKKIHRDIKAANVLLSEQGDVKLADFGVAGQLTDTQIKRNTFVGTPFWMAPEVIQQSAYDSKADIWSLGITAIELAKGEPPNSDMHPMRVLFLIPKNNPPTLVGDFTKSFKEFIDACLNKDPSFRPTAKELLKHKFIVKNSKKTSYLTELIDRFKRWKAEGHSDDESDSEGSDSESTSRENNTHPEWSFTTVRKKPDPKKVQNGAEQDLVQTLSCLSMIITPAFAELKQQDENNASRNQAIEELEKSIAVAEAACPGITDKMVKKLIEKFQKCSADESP

SMILES	inhibition [1]	inhibition [2]	inhibition [3]	inhibition [4]	inhibition [5]	inhibition [6]	inhibition [7]	inhibition [8]	IC50 [9]	inhibition [10]	inhibition [11]	inhibition [12]	inhibition [13]	inhibition [14]	inhibition at 0.05 µM [15]	inhibition [16]	IC50 [17]	inhibition [18]
CNc1cc(Oc2cc(C(=O)Nc3cc(-n4cnc(C)c4)cc(C(F)(F)F)c3)ccc2C)ncn1	5%	51.8%																
CNc1cc(Oc2cc(C(=O)Nc3cc(N4CCN(C)CC4)cc(C(F)(F)F)c3)ccc2C)ncn1	8.8%	48.4%																
CCN1CCN(Cc2ccc(NC(=O)c3ccc(C)c(Oc4ccnc5[nH]ccc45)c3)cc2C(F)(F)F)CC1			11.4%	16.7%	-1.8%	22.4%	6.9%	-3%	> 10000 nM	15.4%	11.4%	6.8%	-3.9%	-0.8%	18.9%	31.4%	999 nM	-8.4%
CCN1CCN(Cc2ccc(NC(=O)c3ccc(C)c(/C=C/c4cnc5[nH]ccc5c4OC)c3)cc2C(F)(F)F)CC1			15.3%	33.4%	9.2%	13.5%	-4.3%	7.9%	> 10000 nM	1%	15.3%	-2.3%	1.8%	3.3%	-14.4%	48.5%	54 nM	14.6%
